Experimental data as given in ChEMBL document CHEMBL1811814, “Synthesis and evaluation of indole, pyrazole, chromone and pyrimidine based conjugates for tumor growth inhibitory activities--development of highly efficacious cytotoxic agents” (Eur J Med Chem, 2010).

Tests used:
Type in all cases: functional
Design in all cases: scale not given: the % may be the effect or the level left
NCI/ADR-RES = test: Growth inhibition of human NCI/ADR-RES cells assessed tumor cell growth at 10^-5 M
Method in brief: (§1)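 NCI 60-human-tumor-cell-line panel screen. Each compound was tested at a single concentration of 10^-5 M, and percent growth of tumor cells was recorded for each cell line. Growth inhibition was expressed from these percent-growth values.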

HOP-92 = test: Growth inhibition of human HOP92 cells assessed tumor cell growth at 10^-5 M; method in brief: as §1
HCT-15 = test: Growth inhibition of human HCT15 cells assessed tumor cell growth at 10^-5 M; method in brief: as §1
NCI-H522 = test: Growth inhibition of human NCI-H522 cells assessed tumor cell growth at 10^-5 M; method in brief: as §1
SF-295 = test: Growth inhibition of human SF295 cells assessed tumor cell growth at 10^-5 M; method in brief: as §1
OVCAR-5 = test: Growth inhibition of human OVCAR5 cells assessed tumor cell growth at 10^-5 M; method in brief: as §1
KM12 = test: Growth inhibition of human KM12 cells assessed tumor cell growth at 10^-5 M; method in brief: as §1
UO-31 = test: Growth inhibition of human UO31 cells assessed tumor cell growth at 10^-5 M
Method in brief: (§2)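 Single-dose screen at 10^-5 M across the 60 human tumor cell line panel, run to NCI standards. The value is the percent growth of each cell line in the presence of compound. Compounds active at this dose moved on to five-concentration testing (10^-4 to 10^-8 M).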

SR = test: Growth inhibition of human SR cells assessed tumor cell growth at 10^-5 M; method in brief: as §2
MDA-MB-435 = test: Growth inhibition of human MDA-MB-435 cells assessed tumor cell growth at 10^-5 M; method in brief: as §1
SF-268 = test: Growth inhibition of human SF268 cells assessed tumor cell growth at 10^-5 M; method in brief: as §1
OVCAR-8 = test: Growth inhibition of human OVCAR8 cells assessed tumor cell growth at 10^-5 M; method in brief: as §1
NCI-H226 = test: Growth inhibition of human NCI-H226 cells assessed tumor cell growth at 10^-5 M; method in brief: as §1
UACC-257 = test: Growth inhibition of human UACC257 cells assessed tumor cell growth at 10^-5 M; method in brief: as §2
SK-OV-3 = test: Growth inhibition of human SKOV3 cells assessed tumor cell growth at 10^-5 M; method in brief: as §1
[1] = Growth inhibition of human Hs 578T cells assessed tumor cell growth at 10^-5 M; method in brief: as §1
HCT-116 = test: Growth inhibition of human HCT116 cells assessed tumor cell growth at 10^-5 M; method in brief: as §1
[2] = Growth inhibition of human […] cells assessed tumor cell growth at 10^-5 M; method in brief: as §1
MDA-MB-231 = test: Growth inhibition of human MDA-MB-231 cells assessed tumor cell growth at 10^-5 M; method in brief: as §1
SK-MEL-5 = test: Growth inhibition of human SK-MEL-5 cells assessed tumor cell growth at 10^-5 M; method in brief: as §1
ACHN = test: Growth inhibition of human ACHN cells assessed tumor cell growth at 10^-5 M; method in brief: as §1
SK-MEL-28 = test: Growth inhibition of human SK-MEL-28 cells assessed tumor cell growth at 10^-5 M; method in brief: as §1
K562 = test: Growth inhibition of human K562 cells assessed tumor cell growth at 10^-5 M; method in brief: as §1
SNB-75 = test: Growth inhibition of human SNB75 cells assessed tumor cell growth at 10^-5 M; method in brief: as §2
LOX IMVI = test: Growth inhibition of human LOXIMVI cells assessed tumor cell growth at 10^-5 M; method in brief: as §1
IGROV-1 = test: Growth inhibition of human IGROV1 cells assessed tumor cell growth at 10^-5 M; method in brief: as §1
HT-29 = test: Growth inhibition of human HT-29 cells assessed tumor cell growth at 10^-5 M; method in brief: as §1
RXF 393 = test: Growth inhibition of human RXF393 cells assessed tumor cell growth at 10^-5 M; method in brief: as §1
A549 = test: Growth inhibition of human A549 cells assessed tumor cell growth at 10^-5 M; method in brief: as §1
SF-539 = test: Growth inhibition of human SF539 cells assessed tumor cell growth at 10^-5 M; method in brief: as §1
OVCAR-3 = test: Growth inhibition of human OVCAR3 cells assessed tumor cell growth at 10^-5 M; method in brief: as §1
BT-549 = test: Growth inhibition of human BT549 cells assessed tumor cell growth at 10^-5 M; method in brief: as §1
NCI-H23 = test: Growth inhibition of human NCI-H23 cells assessed tumor cell growth at 10^-5 M; method in brief: as §1
CAKI-1 = test: Growth inhibition of human Caki1 cells assessed tumor cell growth at 10^-5 M; method in brief: as §1
786-0 = test: Growth inhibition of human 786-0 cells assessed tumor cell growth at 10^-5 M; method in brief: as §1
SNB-19 = test: Growth inhibition of human SNB19 cells assessed tumor cell growth at 10^-5 M; method in brief: as §2
Malme-3M = test: Growth inhibition of human MALME-3M cells assessed tumor cell growth at 10^-5 M; method in brief: as §1
COLO 205 = test: Growth inhibition of human COLO205 cells assessed tumor cell growth at 10^-5 M; method in brief: as §1
EKVX = test: Growth inhibition of human EKVX cells assessed tumor cell growth at 10^-5 M; method in brief: as §1
HOP-62 = test: Growth inhibition of human HOP62 cells assessed tumor cell growth at 10^-5 M; method in brief: as §1
A498 = test: Growth inhibition of human A498 cells assessed tumor cell growth at 10^-5 M; method in brief: as §1
PC-3 = test: Growth inhibition of human PC3 cells assessed tumor cell growth at 10^-5 M; method in brief: as §1
SN12C = test: Growth inhibition of human SN12C cells assessed tumor cell growth at 10^-5 M; method in brief: as §1
NCI-H460 = test: Growth inhibition of human NCI-H460 cells assessed tumor cell growth at 10^-5 M; method in brief: as §1
OVCAR-4 = test: Growth inhibition of human OVCAR4 cells assessed tumor cell growth at 10^-5 M; method in brief: as §1
HL-60(TB) = test: Growth inhibition of human HL-60(TB) cells assessed tumor cell growth at 10^-5 M
Method in brief: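 HL-60(TB), part of the 60-line panel, tested at a single concentration of 10^-5 M. The read-out is percent tumor cell growth relative to untreated growth.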

U-251 = test: Growth inhibition of human U251 cells assessed tumor cell growth at 10^-5 M; method in brief: as §2
MDA-MB-468 = test: Growth inhibition of human MDA-MB-468 cells assessed tumor cell growth at 10^-5 M; method in brief: as §1
NCI-H322M = test: Growth inhibition of human NCI-H322M cells assessed tumor cell growth at 10^-5 M; method in brief: as §1
TK-10 = test: Growth inhibition of human TK10 cells assessed tumor cell growth at 10^-5 M; method in brief: as §2
HCC 2998 = test: Growth inhibition of human HCC2998 cells assessed tumor cell growth at 10^-5 M; method in brief: as §1
DU-145 = test: Growth inhibition of human DU145 cells assessed tumor cell growth at 10^-5 M; method in brief: as §1
T47D = test: Growth inhibition of human T47D cells assessed tumor cell growth at 10^-5 M; method in brief: as §2
M14 = test: Growth inhibition of human M14 cells assessed tumor cell growth at 10^-5 M; method in brief: as §1
SW-620 = test: Growth inhibition of human SW620 cells assessed tumor cell growth at 10^-5 M; method in brief: as §2
MCF7 = test: Growth inhibition of human MCF7 cells assessed tumor cell growth at 10^-5 M; method in brief: as §1
SK-MEL-2 = test: Growth inhibition of human SK-MEL-2 cells assessed tumor cell growth at 10^-5 M; method in brief: as §1
UACC-62 = test: Growth inhibition of human UACC62 cells assessed tumor cell growth at 10^-5 M; method in brief: as §2
CCRF-CEM = test: Growth inhibition of human CCRF-CEM cells assessed tumor cell growth at 10^-5 M; method in brief: as §1
MOLT-4 = test: Growth inhibition of human MOLT4 cells assessed tumor cell growth at 10^-5 M; method in brief: as §1

Cc1ccc(S(=O)(=O)n2cc(/C=C3\C(=O)N(c4c(Cl)cccc4Cl)c4ccccc43)c3ccccc32)cc1
Activity (NCI/ADR-RES): 88.2% | Activity (HOP-92): 33.5% | Activity (HCT-15): 104.5% | Activity (NCI-H522): 91.5% | Activity (SF-295): 100.8% | Activity (OVCAR-5): 84.2% | Activity (KM12): 97.6% | Activity (UO-31): 63.9% | Activity (SR): 87.4% | Activity (MDA-MB-435): 99.2% | Activity (SF-268): 86.4% | Activity (OVCAR-8): 96.7% | Activity (NCI-H226): 95.2% | Activity (UACC-257): 106.8% | Activity (SK-OV-3): 98.7% | Activity [1]: 73.4% | Activity (HCT-116): 87% | Activity [2]: 77.8% | Activity (MDA-MB-231): 89.3% | Activity (SK-MEL-5): 101% | Activity (ACHN): 89.8% | Activity (SK-MEL-28): 95.8% | Activity (K562): 86.5% | Activity (SNB-75): 74.3% | Activity (LOX IMVI): 89.7% | Activity (IGROV-1): 83.8% | Activity (HT-29): 89.3% | Activity (RXF 393): 121.2% | Activity (A549): 103.8% | Activity (SF-539): 102.9% | Activity (OVCAR-3): 94.9% | Activity (BT-549): 94.2% | Activity (NCI-H23): 76.6% | Activity (CAKI-1): 79.5% | Activity (786-0): 92.1% | Activity (SNB-19): 105.9% | Activity (Malme-3M): 75.8% | Activity (COLO 205): 100.1% | Activity (EKVX): 89.5% | Activity (HOP-62): 83.2% | Activity (A498): 44% | Activity (PC-3): 64.5% | Activity (SN12C): 87.4% | Activity (NCI-H460): 102.8% | Activity (OVCAR-4): 73.8% | Activity (HL-60(TB)): 79.6% | Activity (U-251): 98.2% | Activity (MDA-MB-468): 84% | Activity (NCI-H322M): 99.4% | Activity (TK-10): 102.3% | Activity (HCC 2998): 86.7% | Activity (DU-145): 102.5% | Activity (T47D): 88.7% | Activity (M14): 76% | Activity (SW-620): 89.9% | Activity (MCF7): 84.6% | Activity (SK-MEL-2): 94.5% | Activity (UACC-62): 78.2% | Activity (CCRF-CEM): 95.6% | Activity (MOLT-4): 89.6%

CC1=NN(c2cccc(Cl)c2)C(=O)/C1=C\c1ccccn1
Activity (NCI/ADR-RES): 116.87% | Activity (HOP-92): 100.37% | Activity (HCT-15): 114.26% | Activity (NCI-H522): 104.42% | Activity (SF-295): 118.39% | Activity (OVCAR-5): 116.2% | Activity (KM12): 111.47% | Activity (UO-31): 81.52% | Activity (SR): 112.11% | Activity (MDA-MB-435): 117.42% | Activity (SF-268): 100.43% | Activity (OVCAR-8): 105.14% | Activity (NCI-H226): 112.86% | Activity (UACC-257): 115.54% | Activity (SK-OV-3): 113.71% | Activity [1]: 111.76% | Activity (HCT-116): 88.7% | Activity [2]: 96.65% | Activity (MDA-MB-231): 106.88% | Activity (SK-MEL-5): 103.51% | Activity (ACHN): 103.1% | Activity (SK-MEL-28): 128.95% | Activity (K562): 102.25% | Activity (SNB-75): 103.79% | Activity (LOX IMVI): 116.29% | Activity (IGROV-1): 103.16% | Activity (HT-29): 114.19% | Activity (RXF 393): 114.31% | Activity (A549): 116.18% | Activity (SF-539): 115.91% | Activity (OVCAR-3): 117.75% | Activity (BT-549): 111.06% | Activity (NCI-H23): 111.77% | Activity (CAKI-1): 98.46% | Activity (786-0): 113.47% | Activity (SNB-19): 111.92% | Activity (Malme-3M): 121.3% | Activity (COLO 205): 112.21% | Activity (EKVX): 117.01% | Activity (HOP-62): 107.34% | Activity (A498): 111.6% | Activity (PC-3): 113.15% | Activity (SN12C): 91.77% | Activity (NCI-H460): 117.15% | Activity (OVCAR-4): 128.45% | Activity (HL-60(TB)): 113.01% | Activity (U-251): 115.89% | Activity (MDA-MB-468): 116.6% | Activity (NCI-H322M): 123.35% | Activity (TK-10): 118.17% | Activity (HCC 2998): 120.72% | Activity (DU-145): 120.58% | Activity (T47D): 100.29% | Activity (M14): 80.87% | Activity (SW-620): 116.97% | Activity (MCF7): 102.77% | Activity (SK-MEL-2): 112.74% | Activity (UACC-62): 101.53% | Activity (CCRF-CEM): 32.58% | Activity (MOLT-4): 111.67%
